Assay results pooled from the literature.
Compare with care: the assays were run in different laboratories.
MMP7: Matrilysin (MMP7, Homo sapiens, UniProt P09237)

Structure (SMILES) | target | read-out | mode | method | tested at | measurement | result
COc1ncccc1-c1cnn2ccc(N3CCN(C(=O)OC(C)C)CC3)nc12 | Phosphatidylinositol 4-phosphate 5-kinase type-1 gamma (PIP5K1C, Homo sapiens, UniProt O60331) | binding | – | competition with immobilised ligand | 1 µM | remaining binding | 53%
CCOC(=O)c1ccc(OC(=O)CCCCCNC(=N)N)cc1 | MMP7 | enzyme activity | inhibitor | – | 10 µM | inhibition | 3%
C#Cc1n[nH]c2c(-c3cn([C@@H](C)c4ccccn4)c(=O)[nH]c3=O)cc(F)cc12 | Tyrosine-protein kinase receptor UFO (AXL, Homo sapiens, UniProt P30530) | enzyme activity | inhibitor | – | 0.1 µM | inhibition | 13.4%
O=c1ccc2ccc3occc3c2o1 | Aldehyde dehydrogenase 1A1 (ALDH1A1, Homo sapiens, UniProt P00352) | enzyme activity | inhibitor | absorbance | 10 µM | activity vs control | 61%
N=C(N)c1ccc2cc(OC(=O)c3ccc(N=C(N)N)cc3)ccc2c1 | MMP7 | enzyme activity | inhibitor | – | 10 µM | inhibition | 5%
Cc1cc(=O)oc2cc(NC(=O)[C@H](CCCNC(=N)N)NC(=O)[C@H](CCCNC(=N)N)NC(=O)[C@@H](NC(=O)[C@H](CCCNC(=N)N)NC(=O)OC(C)(C)C)C(C)C)ccc12 | Furin (FURIN, Homo sapiens, UniProt P09958) | enzyme activity | substrate | fluorescence | – | Km | 44.6 µM
Cc1nn(C)cc1-c1nc2c(N3CCN(Cc4ccc(Cl)cc4)CC3)c(Cl)cnc2[nH]1 | Serine/threonine-protein kinase 32A (STK32A, Homo sapiens, UniProt Q8WU08) | binding | – | competition with immobilised ligand | 1 µM | remaining binding | 100%
Nc1ncc(-c2nc(N3CCOCC3)nc(N3CCOCC3)n2)c(C(F)F)n1 | Serine/threonine-protein kinase 17B (STK17B, Homo sapiens, UniProt O94768) | binding | – | competition with immobilised ligand | 10 µM | remaining binding | 85%
